Source: ChEMBL document CHEMBL1124820, “Total synthesis of the four stereoisomers of dihexadecanoyl phosphatidylinositol and the substrate stereospecificity of human erythrocyte membrane phosphatidylinositol 4-kinase” (J Med Chem, 1990)

How the values were obtained:
[1] = biological target: T1, Phosphatidylinositol 4-kinase, PI4K (Homo sapiens) (UniProt Q9BTU6+Q8TCG2+Q9UBF8+P42356); test: Rate of phosphorylation was determined with that of mammalian PI using human erythrocyte PI 4-kinase at 200 uM substrate; assay type: functional
Procedure, shortened: (§1)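 Enzyme was extracted with Triton X-100 from human erythrocyte membranes and purified about 90-fold. Substrate at 200 μM final was tested in mixed micelles with 0.3% Triton X-100, 100 μM [γ-32P]ATP, 15 mM MgCl2, 1 mM EGTA, 1 mM DTT, 0.1 M NaCl and 50 mM HEPES pH 7.4 at 30 °C. Reactions were stopped with acidified CHCl3/MeOH, and organic-phase 32P was counted. Rates were expressed relative to mammalian PI, triplicate, mean ± SE.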

[2] = biological target: T1, Phosphatidylinositol 4-kinase, PI4K (Homo sapiens); test: Percent relative rate of phosphorylation was determined using human erythrocyte PI 4-kinase; assay type: functional; procedure, shortened: as §1

T1 sequence (P42356 whole entry, looked up): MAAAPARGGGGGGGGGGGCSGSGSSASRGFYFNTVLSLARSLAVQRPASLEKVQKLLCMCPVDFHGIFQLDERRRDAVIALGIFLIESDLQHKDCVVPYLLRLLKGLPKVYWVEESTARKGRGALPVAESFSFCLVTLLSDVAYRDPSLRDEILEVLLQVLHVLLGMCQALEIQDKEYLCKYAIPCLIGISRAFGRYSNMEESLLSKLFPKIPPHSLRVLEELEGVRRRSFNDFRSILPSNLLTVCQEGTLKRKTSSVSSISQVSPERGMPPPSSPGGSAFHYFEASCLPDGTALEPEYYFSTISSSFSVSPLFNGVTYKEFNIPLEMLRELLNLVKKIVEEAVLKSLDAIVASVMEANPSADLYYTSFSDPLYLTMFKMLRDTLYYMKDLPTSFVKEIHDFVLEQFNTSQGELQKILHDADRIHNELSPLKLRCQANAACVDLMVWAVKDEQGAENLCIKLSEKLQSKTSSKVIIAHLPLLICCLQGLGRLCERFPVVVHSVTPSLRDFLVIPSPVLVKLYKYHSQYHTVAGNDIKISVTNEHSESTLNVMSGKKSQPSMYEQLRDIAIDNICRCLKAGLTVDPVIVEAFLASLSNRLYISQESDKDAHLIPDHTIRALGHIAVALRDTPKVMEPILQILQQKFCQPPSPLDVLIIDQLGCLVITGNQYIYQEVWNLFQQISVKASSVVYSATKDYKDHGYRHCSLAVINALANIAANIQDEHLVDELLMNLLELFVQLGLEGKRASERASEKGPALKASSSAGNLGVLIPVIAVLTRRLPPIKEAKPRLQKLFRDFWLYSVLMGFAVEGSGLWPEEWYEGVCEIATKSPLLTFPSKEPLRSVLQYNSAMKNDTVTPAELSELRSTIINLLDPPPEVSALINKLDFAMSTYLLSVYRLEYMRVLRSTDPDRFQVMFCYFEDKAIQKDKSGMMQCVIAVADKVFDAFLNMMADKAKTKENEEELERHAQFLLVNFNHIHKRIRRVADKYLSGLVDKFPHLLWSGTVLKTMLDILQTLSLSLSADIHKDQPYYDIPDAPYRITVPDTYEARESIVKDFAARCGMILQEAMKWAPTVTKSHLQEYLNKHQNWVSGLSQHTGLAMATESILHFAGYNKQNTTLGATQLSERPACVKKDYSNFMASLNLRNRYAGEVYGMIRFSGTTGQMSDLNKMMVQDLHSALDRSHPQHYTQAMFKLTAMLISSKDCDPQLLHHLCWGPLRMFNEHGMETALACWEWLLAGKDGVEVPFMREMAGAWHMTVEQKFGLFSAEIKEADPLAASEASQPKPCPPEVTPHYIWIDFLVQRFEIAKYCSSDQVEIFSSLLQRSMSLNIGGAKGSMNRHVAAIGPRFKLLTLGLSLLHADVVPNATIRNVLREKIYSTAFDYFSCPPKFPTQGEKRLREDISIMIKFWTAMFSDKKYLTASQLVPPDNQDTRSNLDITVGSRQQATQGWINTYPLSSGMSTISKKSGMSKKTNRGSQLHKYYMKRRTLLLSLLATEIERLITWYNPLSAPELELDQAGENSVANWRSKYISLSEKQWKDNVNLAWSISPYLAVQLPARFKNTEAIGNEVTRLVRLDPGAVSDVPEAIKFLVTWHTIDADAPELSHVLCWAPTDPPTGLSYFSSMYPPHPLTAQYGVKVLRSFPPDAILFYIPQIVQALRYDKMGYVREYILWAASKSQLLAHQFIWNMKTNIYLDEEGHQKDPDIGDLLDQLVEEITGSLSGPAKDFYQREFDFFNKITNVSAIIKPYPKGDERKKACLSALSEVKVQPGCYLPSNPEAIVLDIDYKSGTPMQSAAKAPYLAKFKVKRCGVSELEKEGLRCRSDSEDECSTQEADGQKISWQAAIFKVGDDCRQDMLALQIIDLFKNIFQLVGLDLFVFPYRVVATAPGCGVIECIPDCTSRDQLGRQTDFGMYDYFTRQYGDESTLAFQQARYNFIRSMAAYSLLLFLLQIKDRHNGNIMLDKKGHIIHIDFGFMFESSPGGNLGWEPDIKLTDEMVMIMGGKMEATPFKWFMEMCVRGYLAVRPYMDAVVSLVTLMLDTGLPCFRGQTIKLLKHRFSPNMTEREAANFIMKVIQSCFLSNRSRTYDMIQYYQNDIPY
T1 sequence (Q8TCG2 whole entry, looked up): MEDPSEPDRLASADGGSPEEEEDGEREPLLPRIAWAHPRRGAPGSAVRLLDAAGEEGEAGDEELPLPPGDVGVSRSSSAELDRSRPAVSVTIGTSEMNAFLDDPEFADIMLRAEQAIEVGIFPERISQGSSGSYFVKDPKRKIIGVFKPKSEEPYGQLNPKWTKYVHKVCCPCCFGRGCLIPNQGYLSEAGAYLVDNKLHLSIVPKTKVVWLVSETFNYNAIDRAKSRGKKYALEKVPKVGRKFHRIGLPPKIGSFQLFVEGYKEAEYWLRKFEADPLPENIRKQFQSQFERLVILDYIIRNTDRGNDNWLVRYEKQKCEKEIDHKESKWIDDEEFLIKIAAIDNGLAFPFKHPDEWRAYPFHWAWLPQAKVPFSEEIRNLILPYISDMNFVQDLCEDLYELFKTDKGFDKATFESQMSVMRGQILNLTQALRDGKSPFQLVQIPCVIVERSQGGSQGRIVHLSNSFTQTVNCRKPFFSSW
T1 sequence (Q9BTU6 whole entry, looked up): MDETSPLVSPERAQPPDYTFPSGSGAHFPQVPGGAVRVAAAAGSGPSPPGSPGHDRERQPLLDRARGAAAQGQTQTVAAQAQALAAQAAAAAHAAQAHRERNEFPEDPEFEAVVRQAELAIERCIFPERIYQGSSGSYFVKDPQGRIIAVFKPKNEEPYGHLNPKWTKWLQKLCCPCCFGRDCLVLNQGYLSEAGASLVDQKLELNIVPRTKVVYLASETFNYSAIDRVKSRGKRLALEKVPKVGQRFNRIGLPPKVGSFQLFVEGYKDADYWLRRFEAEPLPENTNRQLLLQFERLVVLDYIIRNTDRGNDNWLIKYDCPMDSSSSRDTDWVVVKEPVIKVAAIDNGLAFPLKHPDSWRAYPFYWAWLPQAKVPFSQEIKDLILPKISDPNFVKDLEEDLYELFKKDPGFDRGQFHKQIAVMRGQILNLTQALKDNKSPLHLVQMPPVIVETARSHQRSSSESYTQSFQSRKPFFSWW
T1 sequence (Q9UBF8 whole entry, looked up): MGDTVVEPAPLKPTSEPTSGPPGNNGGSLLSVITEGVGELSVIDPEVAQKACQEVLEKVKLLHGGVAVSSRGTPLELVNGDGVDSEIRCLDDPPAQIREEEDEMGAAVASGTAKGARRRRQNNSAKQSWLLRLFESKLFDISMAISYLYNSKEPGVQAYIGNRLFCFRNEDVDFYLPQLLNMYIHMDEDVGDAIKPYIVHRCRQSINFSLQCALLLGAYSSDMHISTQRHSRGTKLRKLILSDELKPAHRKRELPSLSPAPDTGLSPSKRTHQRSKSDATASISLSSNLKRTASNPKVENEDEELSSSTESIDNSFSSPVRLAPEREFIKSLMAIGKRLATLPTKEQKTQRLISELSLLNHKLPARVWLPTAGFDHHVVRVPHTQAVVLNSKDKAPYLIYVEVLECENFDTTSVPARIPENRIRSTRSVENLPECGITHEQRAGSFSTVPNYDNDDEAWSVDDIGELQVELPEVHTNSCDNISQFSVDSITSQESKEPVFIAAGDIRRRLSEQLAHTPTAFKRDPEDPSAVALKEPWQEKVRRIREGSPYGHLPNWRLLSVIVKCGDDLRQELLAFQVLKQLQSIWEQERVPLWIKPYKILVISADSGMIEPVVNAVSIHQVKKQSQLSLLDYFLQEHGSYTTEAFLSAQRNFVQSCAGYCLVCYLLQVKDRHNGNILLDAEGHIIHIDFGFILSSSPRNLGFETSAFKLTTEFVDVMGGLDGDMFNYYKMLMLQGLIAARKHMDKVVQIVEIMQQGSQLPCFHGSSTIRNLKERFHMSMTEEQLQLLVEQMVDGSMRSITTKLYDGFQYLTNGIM

| SMILES | Rate of formation [1] | Relative rate [2] |
| --- | --- | --- |
| CCCCC/C=C/C/C=C/C/C=C/C/C=C/CCCC(=O)OC(COC(=O)CCCCCCCCCCCCCCCCC)COP(=O)(O)OC1C(O)C(O)C(O)C(O)C1O (stereo not given) | 23.5 pmol/min | 100% |
| CCCCCCCCCCCCCCCC(=O)OCC(COP(=O)(O)OC1C(O)C(O)C(O)C(O)C1O)OC(=O)CCCCCCCCCCCCCCC (stereo in doubt; 10a) | 24.9 pmol/min | 106% |
| CCCCCCCCCCCCCCCC(=O)OCC(COP(=O)(O)OC1C(O)C(O)C(O)C(O)C1O)OC(=O)CCCCCCCCCCCCCCC (stereo in doubt; 10b) | 23.5 pmol/min | 100% |
| CCCCCCCCCCCCCCCC(=O)OCC(COP(=O)(O)OC1C(O)C(O)C(O)C(O)C1O)OC(=O)CCCCCCCCCCCCCCC (stereo in doubt; 10c) | 1.01 pmol/min | 4.3% |
| CCCCCCCCCCCCCCCC(=O)OCC(COP(=O)(O)OC1C(O)C(O)C(O)C(O)C1O)OC(=O)CCCCCCCCCCCCCCC (stereo in doubt; 10d) | 0.76 pmol/min | 3.2% |
